In brackets after ≈: the same amount, converted by molar mass.
Legend:
[1] = biological target: T1, 4,4'-diapophytoene desaturase (4,4'-diaponeurosporene-forming) (Staphylococcus aureus (strain Newman), UniProt O07855); experiment: Inhibition of diapophytoene desaturase in Staphylococcus aureus Newman assessed as reduction in staphyloxanthin pigment formation after 48 hrs by spectrophotometry; design: species or system Staphylococcus aureus subsp. aureus str. Newman
T1 sequence (O07855 whole entry): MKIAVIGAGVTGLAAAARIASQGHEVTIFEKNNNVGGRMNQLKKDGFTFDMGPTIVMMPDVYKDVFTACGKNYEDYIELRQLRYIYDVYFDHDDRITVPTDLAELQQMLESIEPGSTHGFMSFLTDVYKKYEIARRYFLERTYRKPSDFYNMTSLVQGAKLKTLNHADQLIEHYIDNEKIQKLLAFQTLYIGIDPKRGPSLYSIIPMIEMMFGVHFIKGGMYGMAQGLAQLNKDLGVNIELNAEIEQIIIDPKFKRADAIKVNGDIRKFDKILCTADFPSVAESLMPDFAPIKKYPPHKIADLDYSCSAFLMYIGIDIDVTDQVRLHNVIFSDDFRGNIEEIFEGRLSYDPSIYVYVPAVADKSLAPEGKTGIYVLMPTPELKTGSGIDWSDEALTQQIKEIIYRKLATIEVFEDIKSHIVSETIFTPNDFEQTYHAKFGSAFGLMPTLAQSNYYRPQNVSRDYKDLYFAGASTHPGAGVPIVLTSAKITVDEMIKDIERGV

[2] = Aqueous solubility of the compound in water after 24 hrs by HPLC method; format: physicochemical
Outline: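 Excess solid stirred in pure water for 24 h, then filtered. Filtrate analysed by HPLC (10 µL injection). Concentration read against a calibration curve of peak area versus concentration, built from methanol solutions at 50–800 µg/mL.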

[3] = biological target: T1, 4,4'-diapophytoene desaturase (4,4'-diaponeurosporene-forming); experiment: Inhibition of 6x-His-tagged Staphylococcus aureus diapophytoene desaturase expressed in Escherichia coli BL21 (DE3) using diapophytoene substrate after overnight incubation
[4] = test system: Nannizzia gypsea; experiment: Antifungal activity against naftifine-sensitive Microsporum gypseum after 7 days by serial dilution method; format: functional
Outline: (§1)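 Broth serial dilution in 96-well plates per NCCLS recommendations. Medium: RPMI 1640 buffered with 0.165 M MOPS. Fungi were ATCC strains or clinical isolates.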

[5] = test system: Trichophyton verrucosum; experiment: Antifungal activity against naftifine-sensitive Trichophyton verrucosum after 7 days by serial dilution method; format: functional; outline: as §1
[6] = test system: Trichophyton mentagrophytes; experiment: Antifungal activity against naftifine-sensitive Trichophyton mentagrophytes after 7 days by serial dilution method; format: functional; outline: as §1
[7] = test system: Trichophyton rubrum; experiment: Antifungal activity against naftifine-sensitive Trichophyton rubrum after 7 days by serial dilution method; format: functional; outline: as §1

**Q.** With `CC(C)N(C/C=C/c1ccccc1)Cc1ccc2c(c1)CCCCC2` as the molecule, how does the IC50 [1] read?
**A.** > 10000 nM

**Q.** Which results are given for `CN(C/C=C/c1ccc(C(F)(F)F)cc1)Cc1ccc2c(c1)CCCC2.Cl`?
**A.** solubility at 24 h [2]: 690 µg/mL; IC50 [3]: 500 nM; IC50 [1]: 1.9 nM

**Q.** For `CN(C/C=C/c1ccccc1F)Cc1ccc2c(c1)CCCCC2`, which IC50 [1] is on record?
**A.** 246 nM

**Q.** Which IC50 [1] does the source give for `CN(C/C=C/C1CCCCC1)Cc1ccc2c(c1)CCCCC2` here?
**A.** > 10000 nM

**Q.** With `CN(CCCc1ccccc1)Cc1ccc2c(c1)CCCCC2` as the molecule, how does the IC50 [1] read?
**A.** > 10000 nM

**Q.** For `CN(C/C=C/c1ccc(Cl)cc1)Cc1ccc2c(c1)CCCC2`, which IC50 [1] is on record?
**A.** 12.8 nM

**Q.** Which results are given for `C[C@@H](c1ncncc1F)[C@](O)(Cn1cncn1)c1ccc(F)cc1F` [VORICONAZOLE]?
**A.** MIC=<80 [4]: 0.25 µg/mL (≈ 0.716 µM); MIC=<80 [5]: 0.03125 µg/mL (≈ 0.0895 µM); MIC=<80 [6]: 0.03125 µg/mL (≈ 0.0895 µM); MIC=<80 [7]: 0.03125 µg/mL (≈ 0.0895 µM)

**Q.** For `CN(C/C=C/c1ccc(Cl)cc1)Cc1ccc2c(c1)CCCCC2`, which IC50 [1] is on record?
**A.** 8.8 nM

**Q.** For `CN(C/C=C/Cc1ccccc1)Cc1ccc2c(c1)CCCCC2`, which IC50 [1] is on record?
**A.** > 10000 nM

**Q.** Which IC50 [1] does the source give for `CN(C/C=C/c1cccc([N+](=O)[O-])c1)Cc1ccc2c(c1)CCCCC2` here?
**A.** > 1000 nM

**Q.** Which IC50 [1] does the source give for `CN(C/C=C/c1ccccc1[N+](=O)[O-])Cc1ccc2c(c1)CCCCC2` here?
**A.** > 5000 nM

**Q.** Which IC50 [1] does the source give for `CN(C/C=C/C=C/c1ccccc1)Cc1ccc2c(c1)CCCCC2` here?
**A.** 12.2 nM

**Q.** For `CC(=O)N1CCN(c2ccc(OCC3COC(Cn4ccnc4)(c4ccc(Cl)cc4Cl)O3)cc2)CC1` (stereo not drawn) [KETOCONAZOLE], which “MIC=<80” value [4] is on record?
**A.** 2 µg/mL (≈ 3.76 µM)

**Q.** And the “MIC=<80” value [5]?
**A.** 0.0625 µg/mL (≈ 0.118 µM)

**Q.** And the “MIC=<80” value [6]?
**A.** 0.0625 µg/mL (≈ 0.118 µM)

**Q.** What about the “MIC=<80” value [7] of the same molecule?
**A.** 0.5 µg/mL (≈ 0.941 µM)

**Q.** Which IC50 [1] does the source give for `Cc1ccc(/C=C/CN(C)Cc2ccc3c(c2)CCCCC3)cc1` here?
**A.** 31 nM

**Q.** With `CN(C/C=C/c1ccco1)Cc1ccc2c(c1)CCCCC2` as the molecule, how does the IC50 [1] read?
**A.** > 2500 nM

**Q.** For `C(/C=C/c1ccccc1)=C\COCc1ccc2c(c1)CCCCC2`, which IC50 [1] is on record?
**A.** > 20000 nM

**Q.** For `CN(C/C=C/c1ccccc1)Cc1ccc2c(c1)CCCCC2`, which IC50 [1] is on record?
**A.** 202 nM

**Q.** With `CN(C/C=C/c1ccccc1)Cc1cccc2c1CCCC2` as the molecule, how does the IC50 [1] read?
**A.** > 1000 nM

**Q.** With `CCN(C/C=C/c1ccccc1)Cc1ccc2c(c1)CCCCC2` as the molecule, how does the IC50 [1] read?
**A.** > 1250 nM

**Q.** Which IC50 [1] does the source give for `CN(CC#Cc1ccccc1)Cc1ccc2c(c1)CCCCC2` here?
**A.** > 1250 nM

From ChEMBL document CHEMBL3826951, “Discovery of Benzocycloalkane Derivatives Efficiently Blocking Bacterial Virulence for the Treatment of Methicillin-Resistant S. aureus (MRSA) Infections by Targeting Diapophytoene Desaturase (CrtN)” (J Med Chem, 2016)
